Test results as given in ChEMBL document CHEMBL1155465, “"Viologen" dendrimers as antiviral agents: the effect of charge number and distance” (J Med Chem, 2010).
≈ marks a conversion by molar mass, not a printed value. Calls of active or inactive are those of the source. No cut-off for these calls is given here.

Assays:
Reovirus sp. = assay: Antiviral activity against Reovirus infected in african green monkey Vero cells assessed as inhibition of virus-induced cytopathicity; assay type: functional, organism-based
[1] = system: Human immunodeficiency virus 1; assay: Antiviral activity against HIV1 3B infected in human PBMC assessed as inhibition of viral p24 antigen production by ELISA; assay type: functional, organism-based; settings: Human immunodeficiency virus 1, 3B
Method in brief: (§1)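 PBMCs infected with HIV-1 IIIB and cultured with a range of compound concentrations. EC50 is 50% inhibition of supernatant p24 core antigen (ELISA) relative to drug-free culture. CC50 is 50% reduction in cell viability. SI = CC50/EC50. Mean ± SD of ≥2 experiments.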

[2] = system: Vesicular stomatitis virus; assay: Antiviral activity against VSV infected in human HeLa cell assessed as inhibition of virus-induced cytopathicity; assay type: functional, organism-based
Human alphaherpesvirus 1 [3] = assay: Antiviral activity against TK-deficient acyclovir-resistant HSV1 KOS infected in human E6SM cell assessed as inhibition of virus-induced cytopathicity; assay type: functional, organism-based; settings: Human alphaherpesvirus 1, KOS
[4] = system: Simian immunodeficiency virus; assay: Antiviral activity against SIV MAC251 infected in human MT4 cells after 5 days by MTT assay; assay type: functional, organism-based; settings: MAC251, MT4, 120 h
Method in brief: (§2)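 MT-4 cells in RPMI 1640 with 10% heat-inactivated FCS, 2 mM L-glutamine, 0.1% bicarbonate and gentamicin, seeded at 6 × 10⁵ cells/mL final with virus or mock infection. Viability read by MTT after 5 days at 540 and 690 nm, using the median OD of three wells. CC50 is 50% loss of mock-infected OD540. EC50 is 50% inhibition of virus-induced CPE. SI = CC50/EC50. Mean ± SD of ≥2 experiments.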

Sindbis virus = assay: Antiviral activity against Sindbis virus infected in african green monkey Vero cells assessed as inhibition of virus-induced cytopathicity; assay type: functional, organism-based
[5] = Cytotoxicity against human HeLa cells by MTT assay; assay type: cell-based
[6] = Selectivity index, ratio of CC50 for human MT4 cells to EC50 for HIV1 3B; assay type: toxicity, cell-based; settings: read-out: Ratio CC50/EC50; method in brief: as §2
Human respirovirus 3 = assay: Antiviral activity against Parainfluenza virus 3 infected in african green monkey Vero cells assessed as inhibition of virus-induced cytopathicity; assay type: functional, organism-based; settings: Human respirovirus 3, Vero
Human alphaherpesvirus 2 = assay: Antiviral activity against HSV2 G infected in human E6SM cell assessed as inhibition of virus-induced cytopathicity; assay type: functional, organism-based; settings: Human alphaherpesvirus 2, strain G
[7] = Cytotoxicity against human MT4 cells after 5 days by MTT assay; assay type: cell-based; method in brief: as §2
[8] = system: Vesicular stomatitis virus; assay: Antiviral activity against VSV infected in human E6SM cell assessed as inhibition of virus-induced cytopathicity; assay type: functional, organism-based
[9] = Cytotoxicity against african green monkey Vero cells by MTT assay; assay type: cell-based; settings: chlorocebus sabaeus
Human alphaherpesvirus 1 [10] = assay: Antiviral activity against HSV1 KOS infected in human E6SM cell assessed as inhibition of virus-induced cytopathicity; assay type: functional, organism-based; settings: Human alphaherpesvirus 1, KOS
[11] = system: Human immunodeficiency virus; assay: Antiviral activity against HIV SO6141 infected in human MT4 cells after 5 days by MTT assay; assay type: functional, organism-based; settings: Human immunodeficiency virus 1, SO6141, MT4, 120 h; method in brief: as §2
Punta Toro virus = assay: Antiviral activity against Punta Toro virus infected in african green monkey Vero cells assessed as inhibition of virus-induced cytopathicity; assay type: functional, organism-based
Vaccinia virus = assay: Antiviral activity against Vaccina virus infected in human E6SM cell assessed as inhibition of virus-induced cytopathicity; assay type: functional, organism-based; settings: Orthopoxvirus vaccinia
[12] = system: Human immunodeficiency virus 1; assay: Antiviral activity against HIV1 3B infected in human MT4 cells after 5 days by MTT assay; assay type: functional, organism-based; settings: Human immunodeficiency virus 1, 3B, MT4, 120 h; method in brief: as §2
[13] = Cytotoxicity against human PBMC after 5 days by MTT assay; assay type: cell-based; method in brief: as §1
[14] = Selectivity index, ratio of CC50 for human PBMC to EC50 for HIV1 3B; method in brief: as §1
[15] = Cytotoxicity against human E6SM cells by MTT assay; assay type: cell-based
[16] = system: Respiratory syncytial virus; assay: Antiviral activity against RSV infected in human HeLa cell assessed as inhibition of virus-induced cytopathicity; assay type: functional, organism-based
[17] = system: Human immunodeficiency virus 2; assay: Antiviral activity against HIV2 ROD infected in human MT4 cells after 5 days by MTT assay; assay type: functional, organism-based; settings: Human immunodeficiency virus 2, ISOLATE ROD, MT4, 120 h; method in brief: as §2
[18] = system: Human immunodeficiency virus 1; assay: Antiviral activity against HIV1 3B infected in human MT4 cells assessed as time-of-addition prolongation at 0.5 ug/ml after 31 hrs post infection by ELISA; assay type: functional
Method in brief: (§3)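 Time-of-addition: MT-4 cells infected with HIV-1 IIIB at moi 0.5 for a 1 h adsorption, then plated at 45000 cells/well at 37 °C. Compound added at 0, 1, 2, 3, 4, 5, 6, 7, 8, 24 or 25 h post-infection. Supernatant p24 antigen measured by ELISA at 31 h post-infection.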

[19] = system: Human immunodeficiency virus 1; assay: Antiviral activity against HIV1 3B infected in human MT4 cells assessed as time-of-addition prolongation at 100 ug/ml after 31 hrs post infection by ELISA; assay type: functional; method in brief: as §3
[20] = system: Human immunodeficiency virus 1; assay: Antiviral activity against HIV1 NL4-3 infected in human A72 Jurkat cells assessed as inhibition of GFP expression after 48 hrs by flow cytometry; assay type: functional, organism-based; settings: Human immunodeficiency virus 1, NL4-3, Jurkat
Method in brief: (§4)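 Acutely infected A72 Jurkat cells. EC50 (μg/mL) is the concentration giving 50% inhibition of GFP expression relative to drug-free infection. CC50 is 50% reduction in cell viability. SI = CC50/EC50. Mean ± SD of ≥2 experiments.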

[21] = system: Human immunodeficiency virus 1; assay: Antiviral activity against HIV1 NL4-3 pseudotyped with VSV-G envelope infected in human C8166 cells assessed as inhibition of GFP expression after 48 hrs by flow cytometry; assay type: functional, organism-based
Method in brief: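 VSV-G-pseudotyped (env-deficient) GFP-encoding NL4.3 taken from transfection supernatant at 60 h and clarified at 450g for 10 min. Used to infect 3 × 10⁴ C8166 cells (RPMI 1640, 10% FCS) with graded compound concentrations. GFP expression read by flow cytometry 48 h post-infection, with the no-compound infection control set as 100%.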

[22] = system: Human immunodeficiency virus; assay: Antiviral activity against AZT-resistant HIV infected in human A72 Jurkat cells assessed as inhibition of GFP expression after 48 hrs by flow cytometry; assay type: functional, organism-based; settings: Human immunodeficiency virus 1, Jurkat; method in brief: as §4
[23] = Cytotoxicity against human Jurkat A72 cells by MTT assay; assay type: cell-based; method in brief: as §4
[24] = system: Human immunodeficiency virus 1; assay: Antiviral activity against HIV1 3B infected in human A72 Jurkat cells assessed as inhibition of GFP expression after 48 hrs by flow cytometry; assay type: functional, organism-based; settings: Human immunodeficiency virus 1, 3B; method in brief: as §4
[25] = system: Human immunodeficiency virus 2; assay: Antiviral activity against HIV2 ROD infected in human A72 Jurkat cells assessed as inhibition of GFP expression after 48 hrs by flow cytometry; assay type: functional, organism-based; settings: Human immunodeficiency virus 2, ISOLATE ROD; method in brief: as §4
[26] = system: Human immunodeficiency virus; assay: Antiviral activity against HIV S07 infected in human A72 Jurkat cells assessed as inhibition of GFP expression after 48 hrs by flow cytometry; assay type: functional, organism-based; settings: Human immunodeficiency virus 1, S07, Jurkat; method in brief: as §4
[27] = system: Human immunodeficiency virus; assay: Antiviral activity against HIV S067 infected in human A72 Jurkat cells assessed as inhibition of GFP expression after 48 hrs by flow cytometry; assay type: functional, organism-based; settings: Human immunodeficiency virus 1, S067, Jurkat; method in brief: as §4
[28] = Selectivity index, ratio of CC50 for human Jurkat A72 cells to EC50 for HIV1 3B; assay type: toxicity, cell-based; method in brief: as §4
[29] = system: Human immunodeficiency virus; assay: Antiviral activity against HIV S056 infected in human A72 Jurkat cells assessed as inhibition of GFP expression after 48 hrs by flow cytometry; assay type: functional, organism-based; settings: Human immunodeficiency virus 1, S056, Jurkat; method in brief: as §4
[30] = system: Human immunodeficiency virus 1; assay: Antiviral activity against HIV1 3B infected in human MT4 cells assessed as time-of-addition prolongation at 2 ug/ml after 31 hrs post infection by ELISA; assay type: functional; method in brief: as §3

Compound	EC50 (Reovirus sp.)	EC50 [1]	EC50 [2]	EC50 (Human alphaherpesvirus 1 [3])	EC50 [4]	EC50 (Sindbis virus)	MCC [5]	selectivity ratio [6]	EC50 (Human respirovirus 3)	EC50 (Human alphaherpesvirus 2)	CC50 at 120 h [7]	EC50 [8]	MCC [9]	EC50 (Human alphaherpesvirus 1 [10])	EC50 [11]	EC50 (Punta Toro virus)	EC50 (Vaccinia virus)	EC50 [12]	CC50 at 120 h [13]	Ratio CC50/EC50 [14]	other results
CC[n+]1ccc(-c2cc[n+](Cc3cc(C[n+]4ccc(-c5cc[n+](CC)cc5)cc4)cc(-[n+]4ccc(-c5cc[n+](-c6cc(C[n+]7ccc(-c8cc[n+](CC)cc8)cc7)cc(C[n+]7ccc(-c8cc[n+](CC)cc8)cc7)c6)cc5)cc4)c3)cc2)cc1.F[P-](F)(F)(F)(F)F.F[P-](F)(F)(F)(F)F.F[P-](F)(F)(F)(F)F.F[P-](F)(F)(F)(F)F.F[P-](F)(F)(F)(F)F.F[P-](F)(F)(F)(F)F.F[P-](F)(F)(F)(F)F.F[P-](F)(F)(F)(F)F.F[P-](F)(F)(F)(F)F.F[P-](F)(F)(F)(F)F	> 50 mg/L	0.79 mg/L	> 50 mg/L	30 mg/L	> 49 µM	> 50 mg/L	> 50 µg/mL	48.5	> 50 mg/L	50 mg/L	> 49 µM	> 50 mg/L	> 50 µg/mL	6 mg/L	> 49 µM	> 50 mg/L	> 50 mg/L	1.01 µM	26.8 mg/L	34	MCC [15]: > 50 µg/mL; EC50 [16]: 50 mg/L; EC50 [17]: > 49 µM
Cc1cn([C@H]2C[C@H](N=[N+]=[N-])[C@@H](CO)O2)c(=O)[nH]c1=O [ZIDOVUDINE]	–	–	–	–	–	–	–	–	–	–	–	–	–	–	–	–	–	–	–	–	Time [18]: 5 h
CC[n+]1ccc(-c2cc[n+](Cc3cc(Cc4ccc(-c5cc[n+](Cc6cc(C[n+]7ccc(-c8cc[n+](Cc9cc(C[n+]%10ccc(-c%11cc[n+](CC)cc%11)cc%10)cc(C[n+]%10ccc(-c%11cc[n+](CC)cc%11)cc%10)c9)cc8)cc7)cc(C[n+]7ccc(-c8cc[n+](Cc9cc(C[n+]%10ccc(-c%11cc[n+](CC)cc%11)cc%10)cc(C[n+]%10ccc(-c%11cc[n+](CC)cc%11)cc%10)c9)cc8)cc7)c6)cc5)cc4)cc(C[n+]4ccc(-c5cc[n+](CC)cc5)cc4)c3)cc2)cc1.F[P-](F)(F)(F)(F)F.F[P-](F)(F)(F)(F)F.F[P-](F)(F)(F)(F)F.F[P-](F)(F)(F)(F)F.F[P-](F)(F)(F)(F)F.F[P-](F)(F)(F)(F)F.F[P-](F)(F)(F)(F)F.F[P-](F)(F)(F)(F)F.F[P-](F)(F)(F)(F)F.F[P-](F)(F)(F)(F)F.F[P-](F)(F)(F)(F)F.F[P-](F)(F)(F)(F)F.F[P-](F)(F)(F)(F)F.F[P-](F)(F)(F)(F)F.F[P-](F)(F)(F)(F)F.F[P-](F)(F)(F)(F)F.F[P-](F)(F)(F)(F)F	> 50 mg/L	1.62 mg/L	> 50 mg/L	10 mg/L	0.46 µM	> 50 mg/L	> 50 µg/mL	75.8	> 50 mg/L	10 mg/L	19.7 µM	> 50 mg/L	> 50 µg/mL	2 mg/L	≥ 1.55 µM	> 50 mg/L	> 50 mg/L	0.26 µM	4.04 mg/L	2.5	Time [19]: 1 h; EC50 [20]: < 0.2 mg/L; inhibition [21]: Dose-dependent effect; EC50 [22]: 5.9 mg/L; CC50 [23]: 102 mg/L; EC50 [24]: 0.685 mg/L; EC50 [25]: 21.5 mg/L; EC50 [26]: < 0.2 mg/L; EC50 [27]: < 0.2 mg/L; MCC [15]: > 50 µg/mL; selectivity ratio ([28]; read-out: Ratio CC50/EC50): 149; EC50 [16]: 50 mg/L; EC50 [29]: < 2 mg/L; EC50 [17]: > 19.7 µM
Cc1ccnc2c1NC(=O)c1cccnc1N2C1CC1 [NEVIRAPINE]	–	–	–	–	–	–	–	–	–	–	–	–	–	–	–	–	–	–	–	–	EC50 [20]: 0.008 mg/L (≈ 0.03 µM); EC50 [22]: 0.005 mg/L (≈ 0.0188 µM); Time [30]: 10 h; CC50 [23]: > 2 mg/L; EC50 [24]: 0.008 mg/L (≈ 0.03 µM); EC50 [25]: > 2 mg/L; EC50 [26]: 0.012 mg/L (≈ 0.0451 µM); EC50 [27]: 0.016 mg/L (≈ 0.0601 µM); selectivity ratio [28]: > 250; EC50 [29]: < 0.2 mg/L
c1cc(CN2CCCNCCNCCCNCC2)ccc1CN1CCCNCCNCCCNCC1	–	–	–	–	–	–	–	–	–	–	–	–	–	–	–	–	–	–	–	–	inhibition [21]: inactive
